Assay [1] deals with Human immunodeficiency virus 1. Nature of the assay: Antiviral activity against HIV1 MDR/B harboring protease L10I, K14R, L33I, M36I, M46I, F53I, K55R, I62V, L63P, A71V, G73S, V82A, L90M, I93L mutant infected in PHA-PBM cells assessed as inhibition of p24 Gag protein production. The format is functional, organism-based. As to conditions: Human immunodeficiency virus 1, MDR/B, PBMC. The method in brief:
(§1)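 EC50 measured against each isolate. Assays run in duplicate. Values are means (±1 standard deviation) from two or three independent experiments. Fold-change for each isolate is its EC50 relative to the EC50 for wild-type HIV-1ERS104pre.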

Assay [2] concerns Human immunodeficiency virus 1. The assay is described as follows: Antiviral activity against HIV1 MDR/G harboring protease L10I, V11I, T12E, I15V, L19I, R41K, M46L, L63P, A71T, V82A, and L90M mutant infected in PHA-PBM cells assessed as inhibition of p24 Gag protein production. It counts as functional, organism-based. Particulars: Human immunodeficiency virus 1, MDR/G, PBMC. The method in brief:
as §1

The subject of assay [3] is Human immunodeficiency virus 1. The assay is described as follows: Antiviral activity against HIV1 MDR/C harboring protease L10I, I15V, K20R, L24I, M36I, M46L, I54V, I62V, L63P, K70Q, V82A, and L89 mutant infected in PHA-PBM cells assessed as inhibition of p24 Gag protein production. Particulars: Human immunodeficiency virus 1, MDR/C, PBMC. The format is functional, organism-based. The method in brief: as §1

The test system of assay [4] is Human immunodeficiency virus 1. Nature of the assay: Antiviral activity against HIV1 MDR/TM harboring protease L10I, K14R, R41K, M46L, I54V, L63P, A71V, V82A, L90M, I93L mutant infected in PHA-PBM cells assessed as inhibition of p24 Gag protein production. It counts as functional, organism-based. Particulars: Human immunodeficiency virus 1, MDR/TM, PBMC. The procedure, abridged:
as §1

Assay [5] relates to Human immunodeficiency virus 1. The assay is described as follows: Antiviral activity against HIV1 […] infected in human MT2 cells by MTT assay. It counts as functional, organism-based. Particulars: Human immunodeficiency virus 1, MT2. The method in brief: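 MT-2 human T-lymphoid cells (2 × 10^3) infected with 100 TCID50 of HIV-1LAI and cultured with inhibitor present. IC50 read out by MTT assay.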
On the technique in general: Formazan colour is commonly taken as a measure of viable cells.

For another assay, the target named is Protease (Human immunodeficiency virus 1, UniProt Q9YQ12). Nature of the assay: Inhibition of HIV1 protease using hexapeptide Ac-Thr-Ile-Nle-Nle-Gln-Arg-NH2 as substrate by fluorimetric assay.
The test system of assay [6] is Human immunodeficiency virus 1. Nature of the assay: Antiviral activity against wild type HIV1 ERS104 infected in PHA-PBM cells assessed as inhibition of p24 Gag protein production. It counts as functional, organism-based. As to conditions: Human immunodeficiency virus 1, ERS104, PBMC. The method in brief:
as §1

Assay [7] has as its system Human immunodeficiency virus 1. Nature of the assay: Ratio of EC50 for HIV1 MDR/B harboring protease L10I, K14R, L33I, M36I, M46I, F53I, K55R, I62V, L63P, A71V, G73S, V82A, L90M, I93L mutant to EC50 for HIV1 ERS104 harboring wild type protease. It counts as functional. The procedure, abridged:
(§2)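 Fold-change: EC50 against each multidrug-resistant HIV-1 isolate divided by EC50 against wild-type HIV-1ERS104pre. Assays run in duplicate; values are means (±1 standard deviation) from two or three independent experiments.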

Assay [8] deals with Human immunodeficiency virus 1. The assay is described as follows: Ratio of EC50 for HIV1 MDR/G harboring protease L10I, V11I, T12E, I15V, L19I, R41K, M46L, L63P, A71T, V82A, and L90M mutant to EC50 for HIV1 ERS104 harboring wild type protease. It counts as functional. The method in brief: as §2
The subject of assay [9] is Human immunodeficiency virus 1. Nature of the assay: Ratio of EC50 for HIV1 MDR/C harboring protease L10I, I15V, K20R, L24I, M36I, M46L, I54V, I62V, L63P, K70Q, V82A, and L89 mutant to EC50 for HIV1 ERS104 harboring wild type protease. It counts as functional. The method in brief:
as §2

The subject of assay [10] is Human immunodeficiency virus 1. Nature of the assay: Ratio of EC50 for HIV1 MDR/TM harboring protease L10I, K14R, R41K, M46L, I54V, L63P, A71V, V82A, L90M, I93L mutant to EC50 for HIV1 ERS104 harboring wild type protease. It counts as functional. The procedure, abridged:
as §2

Here are results for eight compounds from ChEMBL document CHEMBL1955842, “Substituent effects on P2-cyclopentyltetrahydrofuranyl urethanes: design, synthesis, and X-ray studies of potent HIV-1 protease inhibitors” (Bioorg Med Chem Lett, 2012).

By EC50 is commonly meant the concentration giving half of the maximal effect. For orientation: IC50 means the concentration needed to halve the response being measured. A high value points to a need for much substance. The term Ki denotes a measure of affinity in units of concentration, obtained from inhibition or displacement. High values mean weaker binding, low ones tighter binding.

SMILES strings stand for the structures.

Sequence of Protease (Q9YQ12 whole entry): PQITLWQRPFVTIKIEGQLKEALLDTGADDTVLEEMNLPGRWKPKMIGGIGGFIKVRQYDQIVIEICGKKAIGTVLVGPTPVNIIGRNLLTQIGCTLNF

`CC(C)CN(C[C@@H](O)[C@H](Cc1ccccc1)NC(=O)O[C@H]1CO[C@H]2OCC[C@H]21)S(=O)(=O)c1ccc(N)cc1`: the EC50 in assay [1] stood at 19 nM; in assay [2], 11 nM; in assay [3], 11 nM; in assay [4], 28 nM.
Regarding `COc1ccc(S(=O)(=O)N(CC(C)C)C[C@@H](O)[C@H](Cc2ccccc2)NC(=O)O[C@@H]2C[C@@H]3[C@H](NC(C)=O)CO[C@@H]3C2)cc1`, inhibition in [5] was half-maximal at 25 nM (IC50). Also, the affinity at Protease corresponds to a Ki of 0.0074 nM.
Compound `COc1ccc(S(=O)(=O)N(CC(C)C)C[C@@H](O)[C@H](Cc2ccccc2)NC(=O)O[C@@H]2C[C@@H]3[C@@H](NC(C)=O)CO[C@@H]3C2)cc1` came in with an IC50 in [5] of 31 nM. The Ki on Protease came to 0.0075 nM.
Turning to `COC(=O)N[C@@H]1CO[C@@H]2C[C@H](OC(=O)N[C@@H](Cc3ccccc3)[C@H](O)CN(CC(C)C)S(=O)(=O)c3ccc(OC)cc3)C[C@H]12`, the IC50 in [5] was 1.6 nM. Further, the EC50 worked out at 29 nM in assay [6]; 75 nM in assay [1]; 39 nM in assay [2]; 30 nM in [3]; 74 nM in assay [4]. The “Ratio EC50” value was determined as 3 in assay [7], 1 in [8], 1 in assay [9] and 3 in assay [10].
For the compound `COC(=O)N[C@H]1CO[C@@H]2C[C@H](OC(=O)N[C@@H](Cc3ccccc3)[C@H](O)CN(CC(C)C)S(=O)(=O)c3ccc(OC)cc3)C[C@H]12`, inhibition in [5] was half-maximal at 4.6 nM (IC50). Moreover, the EC50 was 3 nM in assay [6]; 18 nM in assay [1]; 20 nM in [2]; 15 nM in assay [3]; 24 nM in [4]. Also, the “Ratio EC50” value in [7] is listed as 6; in assay [8], 7; in assay [9] it was 5; in assay [10] it was 8. Further, on Protease, the affinity corresponds to a Ki of 0.004 nM.
`COc1ccc(S(=O)(=O)N(CC(C)C)C[C@@H](O)[C@H](Cc2ccccc2)NC(=O)O[C@@H]2C[C@@H]3[C@H](NS(C)(=O)=O)CO[C@@H]3C2)cc1`: half-maximal inhibition in [5] (IC50) was put at 28 nM. At Protease, this compound gave a Ki of 0.032 nM.
`COc1ccc(S(=O)(=O)N(CC(C)C)C[C@@H](O)[C@H](Cc2ccccc2)NC(=O)O[C@@H]2C[C@@H]3[C@@H](NS(C)(=O)=O)CO[C@@H]3C2)cc1` gave an IC50 in assay [5] of 50 nM. On Protease, the Ki came out at 0.18 nM.
Consider `COc1ccc(S(=O)(=O)N(CC(C)C)C[C@@H](O)[C@H](Cc2ccccc2)NC(=O)O[C@@H]2C[C@@H]3[C@@H](OC(=O)N(C)C)CO[C@@H]3C2)cc1`, for which 4.7 nM corresponded to half-maximal inhibition in [5] (IC50). This compound also yielded a Ki at Protease of 0.02 nM.
